Among the data in ChEMBL document CHEMBL1133632, “A new class of antituberculosis agents” (2000) are MIC values, retold here.

Converted amounts (≈) assume the structure as drawn.

The subject of one assay is Mycobacterium tuberculosis. The assay is described as follows: Activity against Mycobacterium tuberculosis (H37Rv) using the standard BACTEC radiometric growth assay. It is filed as functional.
Details: not given
In a few lines: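 BACTEC radiometric MIC against M. tuberculosis H37Rv. Compounds in DMSO (1 mg/mL stock), final 50, 25, 12.5, 6.25, 3.0, 1.5 µg/mL. Inoculum 0.1 mL of a 1.0 McFarland suspension. Controls: DMSO direct control and 1:100 organism dilution. Incubated 37 °C, growth index read daily until the 1:100 control reached 30. MIC = lowest concentration with 1-day GI change below the 1:100 control.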
In the case of `CCCCCCCCC[S+]([O-])CC(N)=O` (single isomer, unassigned), the MIC stood at 25 µg/mL (≈ 107 µM).

Staying with this assay, now noted: Mycobacterium tuberculosis; read-out: MIC.
For `CCCCCCCCCCS(=O)(=O)CCC(N)=O`, the minimum inhibitory concentration (MIC) was more than 25 µg/mL.
As for `CCCCCCCCCCS(=O)(=O)CC(N)=O`, the MIC was 1.5 µg/mL (≈ 5.69 µM).
As for `CCCCCCCCC[S+]([O-])CC(N)=O` (racemic), the minimum inhibitory concentration (MIC) was determined as 25 µg/mL (≈ 107 µM).
Consider `CCCCCCCCS(=O)(=O)NS(C)(=O)=O`, for which the MIC is more than 25 µg/mL.
Take `CCCCCCCCCCS(=O)(=O)C(C)C(N)=O` (stereo unspecified): the MIC is more than 25 µg/mL.
In the case of `NNC(=O)c1ccncc1` [ISONIAZID], the minimal inhibitory concentration (MIC) is 0.1 µg/mL (≈ 0.729 µM).
Same read-out and setting: the value for `CCCCCCCCS(=O)(=O)NS(N)(=O)=O` was more than 25 µg/mL; that for `CCCCCCCCS(=O)(=O)CC(=O)O` was more than 25 µg/mL.
As for `CCCCCCC/C=C/S(=O)(=O)CC(N)=O`, the minimal inhibitory concentration (MIC) stood at 12.5 µg/mL (≈ 50.5 µM).
With `CCCCCCCCS(=O)(=O)CC(N)=O`, the MIC was 6.25 µg/mL (≈ 26.6 µM).
In the case of `CCCCCCCCS(=O)(=O)CC(=O)OCc1ccccc1`, the minimum inhibitory concentration (MIC) was 12.5 µg/mL (≈ 38.3 µM).
Take `CCCCCCCCCCCCCCCCCCS(=O)(=O)CC(N)=O`: the MIC is more than 50 µg/mL.
As for `NC(=O)CS(=O)(=O)CCCCc1ccccc1`, the MIC was more than 25 µg/mL.
In the case of `CCCCCCCC[S+]([O-])CC(=O)OC` (stereo unspecified), the MIC is 12.5 µg/mL (≈ 53.3 µM).
The same measure, in the same setting: the value for `CCCCCCCCS(=O)(=O)CC(=O)OC` was more than 25 µg/mL.
Regarding `CCCCCCCCCCSCC(N)=O`, the minimum inhibitory concentration (MIC) came to 25 µg/mL (≈ 108 µM).
Regarding `CCCCCCCCC[S@@+]([O-])CC(N)=O`, the minimum inhibitory concentration (MIC) was 25 µg/mL (≈ 107 µM).
Turning to `CCCCCCS(=O)(=O)CC(N)=O`, the minimal inhibitory concentration (MIC) was more than 50 µg/mL.
For `CO[C@H]1/C=C/O[C@@]2(C)Oc3c(C)c(O)c4c(O)c(c(/C=N/N5CCN(C)CC5)c(O)c4c3C2=O)NC(=O)/C(C)=C\C=C\[C@H](C)[C@H](O)[C@@H](C)[C@@H](O)[C@@H](C)[C@H](OC(C)=O)[C@@H]1C` [RIFAMPIN], the MIC is 2 µg/mL (≈ 2.43 µM).
Consider `CCCCCCCS(=O)(=O)CC(N)=O`, for which the minimal inhibitory concentration (MIC) was more than 25 µg/mL.
Take `CC[C@@H](CO)NCCN[C@@H](CC)CO` [ETHAMBUTOL]: the MIC was 2 µg/mL (≈ 9.79 µM).
Turning to `NC(=O)CS(=O)(=O)CCCCCc1ccccc1`, the MIC was determined as 12.5 µg/mL (≈ 46.4 µM).
In the case of `CCCCCCCCC[S+]([O-])CC(=O)OC` (single isomer, unassigned), the MIC was more than 25 µg/mL.
Turning to `C=C/C(C)=C/[C@@]1(C)SC(=O)C(C)=C1O` [THIOLACTOMYCIN], the MIC was determined as 25 µg/mL (≈ 119 µM).
Consider `CCCCCCCCCCP(=O)([O-])CC(N)=O.[K+]`, for which the MIC was more than 50 µg/mL.
Turning to `NC(=O)c1cnccn1` [PYRAZINAMIDE], the MIC worked out at 100 µg/mL (≈ 812 µM).
`CCCCCCC/C=C\S(=O)(=O)CC(N)=O`: the MIC was determined as 12.5 µg/mL (≈ 50.5 µM).
Consider `CCCCCCCCCC[S+]([O-])CC(N)=O` (stereo unspecified), for which the MIC stood at 6.25 µg/mL (≈ 25.3 µM).
Take `CC(C)CCCCCCCS(=O)(=O)CC(N)=O`: the MIC stood at 1.5 µg/mL (≈ 5.69 µM).
On the same count and under the same terms, under `CN[C@@H]1[C@H](O[C@H]2[C@H](O[C@H]3[C@H](O)[C@@H](O)[C@H](N=C(N)N)[C@@H](O)[C@@H]3N=C(N)N)O[C@@H](C)[C@]2(O)C=O)O[C@@H](CO)[C@H](O)[C@H]1O` [STREPTOMYCIN] stands 2 µg/mL (≈ 3.44 µM).
As for `CCCCCCCCCCCCS(=O)(=O)CC(N)=O`, the minimal inhibitory concentration (MIC) amounted to 12.5 µg/mL (≈ 42.9 µM).
`CCCCCCCCCS(=O)(=O)CC(N)=O`: the minimal inhibitory concentration (MIC) worked out at 3 µg/mL (≈ 12 µM).
Same read-out and setting: under `CC(C)CCCC(C)CCS(=O)(=O)CC(N)=O` (stereo unspecified) stands 6.25 µg/mL (≈ 23.7 µM); under `NC(=O)CS(=O)(=O)CCCCCCc1ccccc1`, 12.5 µg/mL (≈ 44.1 µM); under `CCCCCCCCS(=O)(=O)NC(N)=O`, more than 25 µg/mL.
On the same count and under the same terms, under `CCOCCOCCS(=O)(=O)CC(N)=O` stands more than 25 µg/mL.
For the compound `CCCCCCCCCCOCC(N)=O`, the MIC is more than 25 µg/mL.
On the same count and under the same terms, the value for `CCCCCCCC[S+]([O-])CC(=O)OCc1ccccc1` (stereo unspecified) was 6.25 µg/mL (≈ 20.1 µM).
The same measure, in the same setting: under `CCCCCCCCC[S+]([O-])CC(=O)OC` (racemic) stands more than 25 µg/mL; under `C/C=C/C/C=C/CCC(=O)[C@H]1O[C@H]1C(N)=O` [CERULENIN], 1.5 µg/mL (≈ 6.72 µM).
